Experiments:
[1] = test system: CYP3A4; experiment: Plasma 4β‐hydroxycholesterol day 14/day 1 ratio; format: in vivo, human; conditions: repeated doses up to 20 mg b.i.d.
In short: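 MAD healthy adults received oral capsules (10 or 20 mg q.d., 15 or 20 mg b.i.d.; fasted) or placebo for 14 days. Plasma 4β‑hydroxycholesterol was measured predose on day 1 and day 14, and day 14/day 1 ratios were calculated. Geometric mean of the log‑transformed ratio with 90% CI was obtained by analysis of covariance, per dose group and overall.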

[2] = Safety, TEAEs, PK‐CSF; format: in vivo, human; conditions: for ALT increase (AESI), one participant: PK‐CSF 10 mg
In short: (§1)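 Safety population: all participants exposed to study drug, followed from first dose to the end‑of‑study visit. Assessments covered physical and neurological exams, AEs, SAEs and AESIs (seizure, ALT ≥2×ULN, QTc ≥500 ms, pregnancy, overdose). Lab, vital‑sign and 12‑lead/Holter ECG abnormalities were also recorded. Coding used MedDRA 23.1 (part 1) or 24.0 (part 2), with severity graded 1–4 per FDA guidance. Counts were summarised per dose group, with placebo pooled.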

[3] = molecular target: T1, RIPK1 (Homo sapiens, UniProt Q13546); experiment: pS166‐RIPK1 inhibition in PBMC lysates, SAD; format: in vivo; conditions: SAD all dose groups, from 1 h to at least 5 h postdose
T1 sequence (Q13546 1-671): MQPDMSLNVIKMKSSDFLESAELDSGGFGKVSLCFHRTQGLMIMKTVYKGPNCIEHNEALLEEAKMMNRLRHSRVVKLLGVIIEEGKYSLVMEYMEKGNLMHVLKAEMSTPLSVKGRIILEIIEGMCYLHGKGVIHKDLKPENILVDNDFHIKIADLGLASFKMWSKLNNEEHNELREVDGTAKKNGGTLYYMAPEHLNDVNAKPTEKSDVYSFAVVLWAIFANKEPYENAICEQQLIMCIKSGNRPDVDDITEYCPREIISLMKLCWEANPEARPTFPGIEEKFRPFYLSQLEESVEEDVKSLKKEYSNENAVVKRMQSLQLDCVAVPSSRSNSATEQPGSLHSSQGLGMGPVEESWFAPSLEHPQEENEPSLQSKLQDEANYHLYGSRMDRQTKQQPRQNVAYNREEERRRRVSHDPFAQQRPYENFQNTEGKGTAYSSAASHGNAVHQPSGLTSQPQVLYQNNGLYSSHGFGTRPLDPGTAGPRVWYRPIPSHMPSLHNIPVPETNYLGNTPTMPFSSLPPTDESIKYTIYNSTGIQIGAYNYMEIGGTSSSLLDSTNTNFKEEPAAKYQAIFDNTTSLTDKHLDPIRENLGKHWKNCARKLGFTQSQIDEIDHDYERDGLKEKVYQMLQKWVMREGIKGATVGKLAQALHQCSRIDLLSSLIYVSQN
In short: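 After a single fasted oral dose or placebo, blood was collected predose, at 1, 3, 5 and 8 h on day 1, and at 24 h. PBMCs were isolated and autophosphorylated RIPK1 (pS166) quantified in lysates. Percent change from baseline was summarised descriptively as median (Q1–Q3) by dose group and timepoint.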

[4] = Plasma PK, SAD; format: in vivo, human; conditions: for CL/F, geometric mean (%CV): fasting
In short: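 Healthy adults received a single fasted oral capsule dose (10–40 mg) or placebo; fasting was overnight ≥8 h and 2 h post‑dose. Plasma was sampled predose, at 10 postdose times on day 1 and once each on days 2 and 3, and quantified by HPLC‑MS (LLOQ 1 ng/mL). Cmax, Tmax, AUClast, AUC, t1/2z, CL/F and Vz/F were computed. Dose proportionality was tested with a linear model.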

[5] = molecular target: T1, RIPK1; experiment: In vitro inhibition of RIPK1 activity in human PBMCs; format: cell-based
[6] = molecular target: T1, RIPK1; experiment: pS166‐RIPK1 inhibition in PBMC lysates, MAD; format: in vivo; conditions: MAD all dose groups
In short: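 Blood was drawn predose on day −1 or 1, on day 7, on day 14 predose and 1, 3, 5 and 8 h postdose, and once on days 15 and 16. Subjects received 14‑day oral q.d./b.i.d. dosing or placebo. PBMCs were isolated and pS166‑RIPK1 measured in lysates. Percent change from baseline was summarised as median (Q1–Q3) per dose group and time.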

[7] = Overall safety and tolerability, all study parts; format: in vivo, human
In short: as §1

[8] = molecular target: T1, RIPK1; experiment: In vitro inhibition of RIPK1 activity in iPSC‐derived microglia; format: cell-based
[9] = Safety, TEAEs, SAD; format: in vivo, human
In short: as §1

[10] = both, human, plasma, oral, 10 mg
[11] = both, human, plasma, oral, 20 mg
[12] = both, human, plasma, oral, 30 mg
[13] = both, human, plasma, oral, 40 mg

For `CC(C)(C(=O)N1CCOc2c(C#N)cncc2C1)C(F)F` [SAR443820], the “Potential for CYP3A4 induction” value [1] was “no potential for CYP3A4 induction”, the “Any TEAE, n (%)” value ([2]; PK-CSF 10 mg (n = 6)) was 4 (66.7) n (%) and the “Any grade ≥3 TEAE, n (%)” value ([2]; PK-CSF 10 mg (n = 6)) was 0 n (%). For the same molecule, the “Any treatment‐emergent AESI, n (%)” value ([2]; PK-CSF 10 mg (n = 6)) was 1 (16.7) n (%), the “Any treatment‐emergent SAE, n (%)” value ([2]; PK-CSF 10 mg (n = 6)) was 0 n (%) and the “Any TEAE, n (%)” value ([2]; PK-CSF 40 mg (n = 6)) was 6 (100.0) n (%). For the same molecule, the “Any grade ≥3 TEAE, n (%)” value ([2]; PK-CSF 40 mg (n = 6)) was 1 (16.7) n (%), the “Any treatment‐emergent AESI, n (%)” value ([2]; PK-CSF 40 mg (n = 6)) was 0 n (%) and the “Any treatment‐emergent SAE, n (%)” value ([2]; PK-CSF 40 mg (n = 6)) was 1 (16.7) n (%). For the same molecule, the “ALT increase (AESI), one participant” value ([2]; day 2) was 1.5 ULN, the “ALT increase (AESI), one participant” value ([2]; day 7 (end‐of‐study visit)) was 2.4 ULN and the “Median pS166‐RIPK1 inhibition in PBMC lysates” value [3] was “greater than 80%”. For the same molecule, the “CL/F, geometric mean (%CV)” value ([4]; SAD 10 mg single dose) was 8.56 (37.8) L/h, the “CL/F, geometric mean (%CV)” value ([4]; SAD 20 mg single dose) was 8.28 (21.4) L/h and the “CL/F, geometric mean (%CV)” value ([4]; SAD 30 mg single dose) was 12.3 (44.7) L/h. The “CL/F, geometric mean (%CV)” value ([4]; SAD 40 mg single dose) was 7.72 (36.1) L/h, the “Dose proportionality of exposure” value ([4]; SAD between 10 mg and 40 mg) was “no major deviation from dose proportionality” and the Tmax ([4]; both, human, plasma, oral) was 1 to 1.5 h. The half-life ([4]; both, human, plasma, oral) was 5.7 to 8 h, the AUC(0-t) [4, 10] was 1120 ng·h/mL and the Vd/F [4, 10] was 98.4 L. For the same molecule, the half-life [4, 10] was 7.97 h, the Cmax [4, 11] was 241 ng/mL and the Tmax [4, 11] was 1.5 h. For the same molecule, the Vd/F [4, 11] was 89.4 L, the half-life [4, 11] was 7.48 h and the Tmax [4, 12] was 1 h. It also gave a Vd/F [4, 12] of 101 L, a half-life [4, 12] of 5.7 h and a Tmax [4, 13] of 1.5 h. It also gave a Vd/F [4, 13] of 70.1 L, a half-life [4, 13] of 6.29 h and an IC50 [5] of 3.16 nM. The “pS166‐RIPK1 inhibition in PBMC lysates” value ([6]; 48 h post last dosing) was “less inhibition of RIPK1 phosphorylation”, the “pS166‐RIPK1 inhibition in PBMC lysates” value ([6]; day 14, up to 24 h post last morning dosing) was “greater than 80%” and the “Most common AEs” value ([7]; all study parts) was “dizziness (SAD) and headache (PK‐CSF and MAD)”. For the same molecule, the Overall tolerability ([7]; healthy participants, single doses up to 40 mg, repeated doses up to 20 mg b.i.d. for 14 days) was “generally safe and well‐tolerated”, the IC50 [8] was 1.6 nM and the “Any TEAE, n (%)” value ([9]; SAD 10 mg (n = 6)) was 2 (33.3) n (%). The “Any grade ≥3 TEAE, n (%)” value ([9]; SAD 10 mg (n = 6)) was 0 n (%), the “Any treatment‐emergent AESI, n (%)” value ([9]; SAD 10 mg (n = 6)) was 0 n (%) and the “Any treatment‐emergent SAE, n (%)” value ([9]; SAD 10 mg (n = 6)) was 0 n (%). For the same molecule, the “Any TEAE, n (%)” value ([9]; SAD 20 mg (n = 6)) was 1 (16.7) n (%), the “Any grade ≥3 TEAE, n (%)” value ([9]; SAD 20 mg (n = 6)) was 0 n (%) and the “Any treatment‐emergent AESI, n (%)” value ([9]; SAD 20 mg (n = 6)) was 0 n (%). For the same molecule, the “Any treatment‐emergent SAE, n (%)” value ([9]; SAD 20 mg (n = 6)) was 0 n (%).

From paper PMC10772668 (Clinical and Translational Science, 2023)
